Reference: ChEMBL document CHEMBL3085659, “Synthesis, antiproliferative and apoptosis-inducing activity of thiazolo[5,4-d]pyrimidines” (Eur J Med Chem, 2013)

Key:
A-431 [1] = assay: Antiproliferative activity against human A431 cells after 48 hrs by SRB assay; type: functional, cell-based; conditions: A-431, 48 h
A549 [2] = assay: Cell cycle arrest in human A549 cells assessed as accumulation at G1 phase at 1 uM after 24 hrs using propidium iodide staining by flow cytometry (reference value: 59%); type: functional
Summary of the method: (§1)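 A549 at 1.2 × 10^5 cells/ml in six-well plates exposed 24 h to 1, 3 or 10 µM; PBS-washed, fixed overnight in 70% ethanol, RNase (100 µg/ml) digestion 45 min at 37 °C, propidium iodide staining; flow cytometric DNA content gives sub-G1 (apoptotic), G1, S and G2-M fractions versus untreated cells.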

A549 [3] = assay: Cell cycle arrest in human A549 cells assessed as accumulation at S phase at 10 uM after 24 hrs using propidium iodide staining by flow cytometry (reference value: 40%); type: functional; summary of the method: as §1
A549 [4] = assay: Induction of apoptosis in human A549 cells assessed as reduction of procaspase-3 expression after 24 hrs by Western blot analysis; type: functional, cell-based
Summary of the method: (§2)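 Cells treated 24 h (HL-60 at 5, 20, 30 µM; A549 at 1, 3, 10 µM); RIPA lysates, 70 µg protein resolved by SDS-PAGE, transferred to PVDF, blocked in 5% milk, probed for PARP-1 and procaspase-3 with HRP secondaries, ECL detection.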

A549 [5] = assay: Induction of apoptosis in human A549 cells assessed as nuclear condensation, membrane blebbing and formation of apoptotic bodies after 24 hrs using DAPI staining by fluorescence microscopic analysis; type: functional, cell-based
Summary of the method: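 A549 (1.5 × 10^5 cells/ml) treated 24 h at 1, 3, 5, 10 µM; trypsinized, methanol-fixed 20 min at −20 °C, DAPI (1 µg/ml) 20 min at 37 °C; nuclei scored by UV fluorescence microscopy at 40× for condensation, blebbing, apoptotic bodies; paclitaxel 1 µM positive control, untreated cells as reference.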

A549 [6] = assay: Induction of apoptosis in human A549 cells at 3 uM after 24 hrs using propidium iodide staining by flow cytometry (reference value: 7%); type: functional; summary of the method: as §1
A549 [7] = assay: Induction of apoptosis in human A549 cells at 1 uM after 24 hrs using propidium iodide staining by flow cytometry (reference value: 7%); type: functional; summary of the method: as §1
A549 [8] = assay: Cell cycle arrest in human A549 cells assessed as accumulation at G2 phase at 1 uM after 24 hrs using propidium iodide staining by flow cytometry (reference value: 1%); type: functional; summary of the method: as §1
HL-60 = assay: Antiproliferative activity against human HL60 cells assessed as growth inhibition at 10 uM after 48 hrs by SRB assay; type: functional; conditions: HL-60, 48 h, read-out: GI
A549 [9] = assay: Induction of apoptosis in human A549 cells at 10 uM after 24 hrs using propidium iodide staining by flow cytometry (reference value: 7%); type: functional; summary of the method: as §1
A549 [10] = assay: Cell cycle arrest in human A549 cells assessed as accumulation at G2 phase at 10 uM after 24 hrs using propidium iodide staining by flow cytometry (reference value: 1%); type: functional; summary of the method: as §1
[11] = Antiproliferative activity against human NCI-H322 cells after 48 hrs by SRB assay; type: functional, cell-based; conditions: NCI-H322, 48 h
PC-3 = assay: Antiproliferative activity against human PC3 cells assessed as growth inhibition at 10 uM after 48 hrs by SRB assay; type: functional; conditions: PC-3, 48 h, read-out: GI
[12] = Antiproliferative activity against human NCI-H322 cells assessed as growth inhibition at 10 uM after 48 hrs by SRB assay; type: functional; conditions: NCI-H322, 48 h, read-out: GI
A549 [13] = assay: Antiproliferative activity against human A549 cells assessed as growth inhibition at 10 uM after 48 hrs by SRB assay; type: functional; conditions: A549, 48 h, read-out: GI
[14] = Antiproliferative activity against human MIAPaCa2 cells assessed as growth inhibition at 10 uM after 48 hrs by SRB assay; type: functional; conditions: MIA PaCa-2, 48 h, read-out: GI
A-431 [15] = assay: Antiproliferative activity against human A431 cells assessed as growth inhibition at 10 uM after 48 hrs by SRB assay; type: functional; conditions: A-431, 48 h, read-out: GI
T98G [16] = assay: Antiproliferative activity against human T98G cells assessed as growth inhibition at 10 uM after 48 hrs by SRB assay; type: functional; conditions: read-out: GI
T47D = assay: Antiproliferative activity against human T47D cells assessed as growth inhibition at 10 uM after 48 hrs by SRB assay; type: functional; conditions: read-out: GI
A549 [17] = assay: Cell cycle arrest in human A549 cells assessed as accumulation at G2 phase at 3 uM after 24 hrs using propidium iodide staining by flow cytometry (reference value: 1%); type: functional; summary of the method: as §1
A549 [18] = assay: Cell cycle arrest in human A549 cells assessed as accumulation at G1 phase at 3 uM after 24 hrs using propidium iodide staining by flow cytometry (reference value: 59%); type: functional; summary of the method: as §1
A549 [19] = assay: Antiproliferative activity against human A549 cells after 48 hrs by SRB assay; type: functional, cell-based; conditions: A549, 48 h
T98G [20] = assay: Antiproliferative activity against human T98G cells after 48 hrs by SRB assay; type: functional, cell-based
A549 [21] = assay: Cell cycle arrest in human A549 cells assessed as accumulation at G1 phase at 10 uM after 24 hrs using propidium iodide staining by flow cytometry (reference value: 59%); type: functional; summary of the method: as §1
A549 [22] = assay: Cell cycle arrest in human A549 cells assessed as accumulation at S phase at 1 uM after 24 hrs using propidium iodide staining by flow cytometry (reference value: 40%); type: functional; summary of the method: as §1
A549 [23] = assay: Cell cycle arrest in human A549 cells assessed as accumulation at S phase at 3 uM after 24 hrs using propidium iodide staining by flow cytometry (reference value: 40%); type: functional; summary of the method: as §1
A549 [24] = assay: Induction of apoptosis in human A549 cells assessed as cleavage of PARP1 after 24 hrs by Western blot analysis; type: functional, cell-based; summary of the method: as §2

Compound `CCN(CC)c1ncnc2sc(Nc3ccc(Cl)cc3)nc12` has an IC50 (A-431 [1]) of 3.1 µM, an Activity (A549 [2]) of 55% and an Activity (A549 [3]) of 43%. The Activity (A549 [4]) was “Dose-dependent effect”, the Activity (A549 [5]) was “Dose-dependent effect” and the Activity (A549 [6]) was 44%. The Activity (A549 [7]) was 22%, the Activity (A549 [8]) was 1% and the inhibition of growth at 10 µM (HL-60) was 22%. For the same compound, the Activity (A549 [9]) was 53%, the Activity (A549 [10]) was 26% and the IC50 [11] was 7.1 µM. It also gave an inhibition of growth at 10 µM (PC-3) of 22%, an inhibition of growth at 10 µM [12] of 57% and an inhibition of growth at 10 µM (A549 [13]) of 81%. It also gave an inhibition of growth at 10 µM [14] of 14%, an inhibition of growth at 10 µM (A-431 [15]) of 82% and an inhibition of growth at 10 µM (T98G [16]) of 74%. It also gave an inhibition of growth at 10 µM (T47D) of 18%, an Activity (A549 [17]) of 4% and an Activity (A549 [18]) of 65%. It also gave an IC50 (A549 [19]) of 1.4 µM, an IC50 (T98G [20]) of 3.4 µM and an Activity (A549 [21]) of 31%. For the same compound, the Activity (A549 [22]) was 44%, the Activity (A549 [23]) was 31% and the Activity (A549 [24]) was “Dose-dependent effect”.
